SMILES strings stand for the structures. pIC50: −log10 of the molar value.

A word on the Papp B→A: it is how fast a substance crosses the layer from the basolateral side. In general, pIC50 refers to −log10 of the IC50, conventionally taken in molar units.

One data set deals with P-glycoprotein. The experiment in a line: Permeability assessed as human P-glycoprotein-mediated transport across basolateral to apical side expressed in pig LLC-PK1 cells at 500 uM by liquid scintillation counting. Type of data set: ADME, cell-based.
Data set [1] in a line: Protein binding in plasma (unknown origin). Type of data set: ADME, cell-free. Conditions: read-out: PPB (converted); call rule not given here.
A short description of data set [2]: Maximal inhibition of human P-glycoprotein expressed in pig LLC-PK1 cells assessed as reduction of [3H]digoxin substrate transport at 100 uM by liquid scintillation counting. Type of data set: ADME, cell-based. Conditions: llc-pk1, 100 µM. In a few lines:
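P-gp-expressing and parental LLC-PK1 monolayers were grown on transwell inserts for 6–7 days to confluence and switched to serum-free M199 1 h before assay. [3H]digoxin was given apical-to-basal or basal-to-apical, with inhibitor in both chambers, at 37 °C, solvent ≤0.5%. Receiver samples were scintillation-counted and Papp taken from the linear phase. Results are % of control BtoA transport, mean ± S.D., n≥3.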

A short description of data set [3]: Inhibition of human P-glycoprotein expressed in pig LLC-PK1 cells assessed as reduction of [3H]digoxin substrate transport from basolateral to apical side by liquid scintillation counting. The class given is ADME, cell-based.
Data set [4] deals with T1, Solute carrier family 22 member 11 (Homo sapiens, UniProt Q9NSA0).
T1 sequence (Q9NSA0 whole entry): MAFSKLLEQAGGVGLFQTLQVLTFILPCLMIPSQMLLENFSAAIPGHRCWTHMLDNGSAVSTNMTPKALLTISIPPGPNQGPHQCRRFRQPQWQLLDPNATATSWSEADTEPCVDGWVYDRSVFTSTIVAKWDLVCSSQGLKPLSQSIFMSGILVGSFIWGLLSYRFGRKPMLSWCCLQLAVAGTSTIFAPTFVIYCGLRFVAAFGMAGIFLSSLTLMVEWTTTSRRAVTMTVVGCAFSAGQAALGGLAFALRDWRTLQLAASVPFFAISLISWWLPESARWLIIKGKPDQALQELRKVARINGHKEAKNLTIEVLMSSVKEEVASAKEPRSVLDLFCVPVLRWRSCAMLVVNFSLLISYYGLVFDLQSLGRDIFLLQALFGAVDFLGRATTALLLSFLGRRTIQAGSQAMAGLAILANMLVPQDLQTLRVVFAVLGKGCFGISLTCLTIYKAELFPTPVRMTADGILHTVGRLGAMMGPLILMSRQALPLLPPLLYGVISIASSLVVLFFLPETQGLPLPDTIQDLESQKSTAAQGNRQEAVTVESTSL
The data set can be described thus: Inhibition of OAT4 (unknown origin) expressed in HEK293 cells assessed as reduction of [3H]E-sul substrate uptake at 100 uM by liquid scintillation counting. To be noted: hek293, 100 µM. Type of data set: ADME, cell-based. In a few lines:
(§1)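 HEK293 cells transiently transfected with OAT, OATP or OCT plasmid (FuGENE6; 24 h, then 24 h more with sodium butyrate), or stable OCTN1/OCTN2 lines; vector-transfected cells as control. Washed, preincubated 15–60 min at 37 °C in modified Krebs-Henseleit/25 mM HEPES buffer. Uptake of radiolabelled substrate, 100 µM inhibitor. Cells lysed in NaOH and counted by scintillation; counts normalised to medium radioactivity and Lowry protein; vector uptake subtracted.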

Data set [5] deals with T2, Solute carrier organic anion transporter family member 1B1 (Homo sapiens, UniProt Q9Y6L6).
T2 sequence (Q9Y6L6 whole entry): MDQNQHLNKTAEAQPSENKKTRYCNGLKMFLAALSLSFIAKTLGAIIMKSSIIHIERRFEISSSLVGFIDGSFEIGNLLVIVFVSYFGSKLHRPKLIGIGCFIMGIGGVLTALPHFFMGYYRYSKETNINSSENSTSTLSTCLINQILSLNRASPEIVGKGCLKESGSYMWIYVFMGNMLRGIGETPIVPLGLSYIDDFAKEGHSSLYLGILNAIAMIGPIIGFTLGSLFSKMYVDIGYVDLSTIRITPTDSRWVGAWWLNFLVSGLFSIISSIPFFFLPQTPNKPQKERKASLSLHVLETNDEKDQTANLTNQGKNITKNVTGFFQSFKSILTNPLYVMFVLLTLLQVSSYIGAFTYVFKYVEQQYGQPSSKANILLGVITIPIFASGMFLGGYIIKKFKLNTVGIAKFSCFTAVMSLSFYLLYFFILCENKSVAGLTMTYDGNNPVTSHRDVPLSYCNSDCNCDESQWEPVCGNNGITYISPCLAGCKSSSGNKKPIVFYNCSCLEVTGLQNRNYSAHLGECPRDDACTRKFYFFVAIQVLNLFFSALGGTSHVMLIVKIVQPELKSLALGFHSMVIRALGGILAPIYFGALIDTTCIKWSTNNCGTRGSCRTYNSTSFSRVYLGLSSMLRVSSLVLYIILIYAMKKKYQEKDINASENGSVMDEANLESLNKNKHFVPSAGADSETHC
The data set can be described thus: Inhibition of OATP1B1 (unknown origin) expressed in HEK293 cells assessed as reduction of [3H]E217betaG substrate uptake at 100 uM by liquid scintillation counting. Type of data set: ADME, cell-based. Conditions: hek293, 100 µM. The essentials:
as §1

The nature of data set [6]: Permeability assessed as human P-glycoprotein-mediated transport across basolateral to apical side expressed in pig LLC-PK1 cells by measuring membrane permeability time by Transwell experiment/liquid scintillation counting. Type of data set: ADME, cell-based.
In data set [7] the target is T3, Solute carrier organic anion transporter family member 1B3 (Homo sapiens, UniProt Q9NPD5).
T3 sequence (Q9NPD5 whole entry): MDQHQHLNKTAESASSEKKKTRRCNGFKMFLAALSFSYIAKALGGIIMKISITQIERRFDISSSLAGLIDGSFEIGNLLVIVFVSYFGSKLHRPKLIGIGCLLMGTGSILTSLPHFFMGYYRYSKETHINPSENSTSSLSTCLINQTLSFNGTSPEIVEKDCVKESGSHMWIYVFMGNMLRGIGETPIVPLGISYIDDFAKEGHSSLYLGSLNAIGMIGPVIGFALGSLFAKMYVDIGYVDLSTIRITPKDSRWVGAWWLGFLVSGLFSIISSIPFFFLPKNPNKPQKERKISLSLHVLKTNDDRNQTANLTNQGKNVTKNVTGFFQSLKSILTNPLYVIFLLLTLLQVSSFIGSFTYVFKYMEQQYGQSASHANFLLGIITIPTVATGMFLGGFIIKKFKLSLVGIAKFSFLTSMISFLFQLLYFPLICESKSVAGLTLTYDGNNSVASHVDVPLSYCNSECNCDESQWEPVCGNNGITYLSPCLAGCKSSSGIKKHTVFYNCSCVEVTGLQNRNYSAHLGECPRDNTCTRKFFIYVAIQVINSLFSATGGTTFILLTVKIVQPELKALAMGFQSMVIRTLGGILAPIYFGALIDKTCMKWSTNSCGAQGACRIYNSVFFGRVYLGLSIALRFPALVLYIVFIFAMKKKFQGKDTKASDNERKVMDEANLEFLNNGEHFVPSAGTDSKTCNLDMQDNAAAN
The experiment in a line: Inhibition of OATP1B3 (unknown origin) expressed in HEK293 cells assessed as reduction of [3H]CCK8 substrate uptake at 100 uM by liquid scintillation counting. Type of data set: ADME, cell-based. To be noted: hek293, 100 µM. The essentials:
as §1

Turning to `CC#CCn1c(N2CCC[C@@H](N)C2)nc2c1c(=O)n(Cc1nc(C)c3ccccc3n1)c(=O)n2C` [LINAGLIPTIN], the Papp B→A at 500 µM in the data set on P-glycoprotein amounted to 15.7 ×10⁻⁶ cm/s. For the same compound, the fraction unbound in data set [1] is 0.2. For the same compound, the “inhibition (INH)” value is recorded as “Active” in data set [2], 0% in data set [4], 35.5% in data set [5] and 3.39% in data set [7]. Further, the pIC50 in data set [3] is 4.18. For the same compound, the Time in data set [6] was determined as 2.71 h.

(Values after ChEMBL document CHEMBL3525903 (Drug Metab Dispos, 2013).)
